Assay results published in ChEMBL document CHEMBL3632511, “Oxopyrido[2,3-d]pyrimidines as Covalent L858R/T790M Mutant Selective Epidermal Growth Factor Receptor (EGFR) Inhibitors” (ACS Med Chem Lett, 2015).
Calls of active or inactive are those of the source. The calls are words filed in the database; no cut-off is given here.

Tests used:
NCI-H1975 [1] = assay: Cytotoxicity against human NCI-H1975 cells harboring EGFR L858R/T790M double mutant assessed as inhibition of cell proliferation after 72 hrs by CellTiter-Glo assay; format: functional, cell-based; conditions: NCI-H1975, 72 h
[2] = Cytotoxicity against human HCC827 cells harboring EGFR 746 to 750 deletion mutant assessed as inhibition of cell proliferation after 72 hrs by CellTiter-Glo assay; format: functional, cell-based; conditions: HCC827, 72 h
A-431 = assay: Cytotoxicity against human A431 cells expressing wild-type EGFR assessed as inhibition of cell proliferation after 72 hrs by CellTiter-Glo assay; format: cell-based; conditions: A-431, 72 h
[3] = target: Epidermal growth factor receptor (Homo sapiens, UniProt P00533, L858R/T790M); assay: Inhibition of EGFR L858R/T790M double mutant phosphorylation in human NCI-H1975 cells after 60 mins by mesoscale multiplex assay; format: cell-based
Chain of Epidermal growth factor receptor (Homo sapiens, UniProt P00533, L858R/T790M) (P00533 25-1210 T790M/L858R limits assumed): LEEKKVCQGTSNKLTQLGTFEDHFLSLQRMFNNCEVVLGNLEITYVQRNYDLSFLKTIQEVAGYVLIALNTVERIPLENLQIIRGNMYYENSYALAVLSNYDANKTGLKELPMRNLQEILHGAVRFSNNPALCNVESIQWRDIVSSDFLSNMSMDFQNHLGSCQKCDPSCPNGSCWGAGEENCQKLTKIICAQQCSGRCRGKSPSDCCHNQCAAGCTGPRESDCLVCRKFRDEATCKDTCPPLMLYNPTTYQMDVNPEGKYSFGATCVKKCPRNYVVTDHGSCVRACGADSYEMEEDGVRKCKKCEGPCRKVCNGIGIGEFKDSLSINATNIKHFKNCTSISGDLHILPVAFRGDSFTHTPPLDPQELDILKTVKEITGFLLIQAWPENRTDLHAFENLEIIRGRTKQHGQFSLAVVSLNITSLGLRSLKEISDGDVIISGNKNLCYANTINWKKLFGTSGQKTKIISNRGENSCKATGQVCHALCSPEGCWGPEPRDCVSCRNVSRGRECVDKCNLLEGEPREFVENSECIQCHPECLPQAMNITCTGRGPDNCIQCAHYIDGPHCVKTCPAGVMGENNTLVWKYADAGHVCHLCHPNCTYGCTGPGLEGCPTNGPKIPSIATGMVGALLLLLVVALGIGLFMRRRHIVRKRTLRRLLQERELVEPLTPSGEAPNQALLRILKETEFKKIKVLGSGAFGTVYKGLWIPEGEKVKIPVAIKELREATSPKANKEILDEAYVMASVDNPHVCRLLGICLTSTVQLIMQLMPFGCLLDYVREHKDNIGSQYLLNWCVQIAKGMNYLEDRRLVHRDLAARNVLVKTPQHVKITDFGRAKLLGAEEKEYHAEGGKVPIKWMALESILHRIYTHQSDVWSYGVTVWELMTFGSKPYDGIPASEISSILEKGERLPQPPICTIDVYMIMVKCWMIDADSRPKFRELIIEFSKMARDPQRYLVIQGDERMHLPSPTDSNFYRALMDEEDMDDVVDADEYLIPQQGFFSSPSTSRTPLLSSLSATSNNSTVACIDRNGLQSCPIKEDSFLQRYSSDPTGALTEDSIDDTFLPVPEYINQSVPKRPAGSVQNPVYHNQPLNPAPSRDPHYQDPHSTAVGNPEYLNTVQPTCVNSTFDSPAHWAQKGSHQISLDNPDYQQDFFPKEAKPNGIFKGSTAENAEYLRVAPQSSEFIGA

[4] = target: Epidermal growth factor receptor (Homo sapiens, UniProt P00533, 746-750DEL); assay: Inhibition of EGFR 746 to 750 deletion mutant phosphorylation in human HCC827 cells after 60 mins by mesoscale multiplex assay; format: cell-based
Chain of Epidermal growth factor receptor (Homo sapiens, UniProt P00533, 746-750DEL) (P00533 whole entry, looked up, stated change not applied): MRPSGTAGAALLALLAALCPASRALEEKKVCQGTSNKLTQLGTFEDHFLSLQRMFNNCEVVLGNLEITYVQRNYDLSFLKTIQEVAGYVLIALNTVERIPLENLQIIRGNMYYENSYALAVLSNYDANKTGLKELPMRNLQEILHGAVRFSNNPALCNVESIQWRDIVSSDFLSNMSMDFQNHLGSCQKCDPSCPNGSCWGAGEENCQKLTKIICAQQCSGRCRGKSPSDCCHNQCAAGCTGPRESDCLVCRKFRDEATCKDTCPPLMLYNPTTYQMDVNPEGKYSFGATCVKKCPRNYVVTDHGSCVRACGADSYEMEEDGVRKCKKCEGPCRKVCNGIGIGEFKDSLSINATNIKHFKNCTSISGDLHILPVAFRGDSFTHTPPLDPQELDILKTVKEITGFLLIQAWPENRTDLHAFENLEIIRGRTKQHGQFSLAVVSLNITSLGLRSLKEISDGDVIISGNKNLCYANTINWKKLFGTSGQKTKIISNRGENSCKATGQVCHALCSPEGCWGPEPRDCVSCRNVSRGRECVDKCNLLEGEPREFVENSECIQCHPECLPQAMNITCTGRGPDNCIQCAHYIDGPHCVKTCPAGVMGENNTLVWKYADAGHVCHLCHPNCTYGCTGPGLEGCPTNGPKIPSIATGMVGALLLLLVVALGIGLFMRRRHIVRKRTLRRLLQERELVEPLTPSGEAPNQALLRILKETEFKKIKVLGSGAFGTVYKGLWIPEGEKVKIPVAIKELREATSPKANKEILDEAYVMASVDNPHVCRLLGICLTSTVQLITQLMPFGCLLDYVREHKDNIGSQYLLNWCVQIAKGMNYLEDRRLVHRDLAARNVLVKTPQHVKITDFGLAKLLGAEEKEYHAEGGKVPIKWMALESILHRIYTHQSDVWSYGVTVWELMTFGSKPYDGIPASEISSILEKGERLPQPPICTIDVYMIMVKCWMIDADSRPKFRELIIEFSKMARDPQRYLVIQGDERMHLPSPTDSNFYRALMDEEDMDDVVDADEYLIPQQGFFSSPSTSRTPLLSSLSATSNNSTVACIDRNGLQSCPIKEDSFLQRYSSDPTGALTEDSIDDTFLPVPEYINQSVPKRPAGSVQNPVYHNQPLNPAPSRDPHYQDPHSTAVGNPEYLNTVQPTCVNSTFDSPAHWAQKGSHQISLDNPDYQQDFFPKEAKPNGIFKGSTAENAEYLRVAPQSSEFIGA

[5] = target: Epidermal growth factor receptor (Homo sapiens, UniProt P00533); assay: Inhibition of wild type EGFR phosphorylation in human A431 cells after 60 mins by mesoscale multiplex assay; format: cell-based, A-431
Chain of Epidermal growth factor receptor (Homo sapiens, UniProt P00533) (P00533 whole entry): as the sequence (P00533 whole entry, looked up, stated change not applied) above

Mus musculus = assay: In vivo inhibition of EGFR L858R/T790M double mutant phosphorylation in human NCI-H1975 cells xenografted in athymic nude mouse at 30 mg/kg, po measured at 4 hrs by mesoscale multiplex assay relative to control; format: functional
In short: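 Female athymic nude mice carried matrigel plugs holding 5 x 10⁶ H1975 cells, n = 3 per group. Control or compound given at 30 mg/kg po. Plugs and plasma taken 4 h after dosing. p-EGFR in plug measured by quantitative MSD assay, given as % p-EGFR/PRAS40 vs control.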

NCI-H1975 [6] = assay: Antitumor activity against human NCI-H1975 cells xenografted in athymic nude mouse assessed as tumor growth inhibition at 30 mg/kg, po qd administered for 2 weeks started on day 6 post tumor implantation measured on day 19 relative to control; format: functional
Rattus norvegicus [7] = species on record: Rattus norvegicus; assay: Hepatobiliary toxicity in Sprague-Dawley rat measured for 4 days; format: organism-based; conditions: in vivo, 96 h
Rattus norvegicus [8] = assay: (§1) Clearance in Sprague-Dawley rat at 1 mg/kg, iv; format: ADME, organism-based; conditions: in vivo
In short: (§2)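 Male Sprague Dawley rats, 3 animals per route; mean values. IV dose 1 mg/kg as a DMSO solution. Oral dose 10 mg/kg, in one of three vehicles by compound: 1% Pluronic F68/2% HPMC/15% HPBCD/82% water–methanesulfonic acid pH 4.5; 20% HPBCD/80% water–methanesulfonic acid pH 4.0; or 1% Pluronic F68/2% HPMC/97% water–methanesulfonic acid pH 4.0.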

[9] = Volume of distribution at steady state in Sprague-Dawley rat at 1 mg/kg, iv; format: ADME, organism-based; conditions: in vivo, read-out: Vdss; in short: as §2
[10] = Half life in Sprague-Dawley rat at 1 mg/kg, iv; format: ADME, organism-based; conditions: in vivo; in short: as §2
Rattus norvegicus [11] = assay: (§3) AUC (0 to infinity) in Sprague-Dawley rat at 10 mg/kg, po; format: ADME, organism-based; design: dose 10 mg/kg, route oral, time infinity; conditions: in vivo; in short: as §2
Rattus norvegicus [12] = assay: (§4) Oral bioavailability in Sprague-Dawley rat at 10 mg/kg; format: ADME, organism-based; conditions: in vivo; in short: as §2
[13] = Selectivity ratio of IC50 for wild type EGFR phosphorylation in human A431 cells to IC50 for EGFR L858R/T790M double mutant phosphorylation in human NCI-H1975 cells; format: ADME, cell-based
[14] = Selectivity ratio of IC50 for wild type EGFR phosphorylation in human A431 cells to IC50 for EGFR 746 to 750 deletion mutant phosphorylation in human HCC827 cells; format: ADME, cell-based
[15] = Selectivity ratio of IC50 for human A431 cells expressing wild-type EGFR to IC50 for human NCI-H1975 cells harboring EGFR L858R/T790M double mutant; format: ADME, cell-based
[16] = Selectivity ratio of IC50 for human A431 cells expressing wild-type EGFR to IC50 for human HCC827 cells harboring EGFR 746 to 750 deletion mutant; format: ADME, cell-based
[17] = as §1; format: ADME, organism-based; conditions: Sprague-Dawley, in vivo; in short: as §2
[18] = as §3; format: ADME, organism-based; design: dose 10 mg/kg, route oral, time infinity; conditions: Sprague-Dawley, in vivo; in short: as §2
[19] = as §4; format: ADME, organism-based; conditions: Sprague-Dawley, in vivo; in short: as §2

Row | IC50 [3] | IC50 [4] | IC50 [5] | Vd [9] | half-life [10] | Compound | IC50 (NCI-H1975 [1]) | IC50 [2] | IC50 (A-431) | inhibition in vivo at 30 mg/kg (Mus musculus) | Activity (Rattus norvegicus [7]) | further results
1 | – | – | – | – | – | C=CC(=O)Nc1cccc(-n2c(=O)cc(C)c3cnc(Nc4ccc(N5CCN(C(C)=O)CC5)cc4OC)nc32)c1 | 30 nM | 58 nM | > 5000 nM | – | – | –
2 | – | – | – | – | – | C=CC(=O)Nc1cccc(-n2c(=O)c(OC)c(C)c3cnc(Nc4ccc(N5CCN(C)CC5)cc4OC)nc32)c1 | 10 nM | 41 nM | 1390 nM | – | – | –
3 | 6 nM | 12 nM | 521 nM | 20 L/kg | 2.6 h | C=CC(=O)Nc1cccc(-n2c(=O)cc(C)c3cnc(Nc4ccc(N(C)CCN(C)C)cc4OC)nc32)c1 | 8 nM | 22 nM | > 1000 nM | 80% | Non-toxic | TGI (NCI-H1975 [6]): Active; CL (Rattus norvegicus [8]): 128 mL/min/kg; AUC (Rattus norvegicus [11]): 0.16 µM·h; F (Rattus norvegicus [12]): 21%
4 | – | – | – | – | – | C=CC(=O)Nc1cccc(-n2c(=O)cc(C)c3cnc(Nc4ccc(N5CCOCC5)cc4OC)nc32)c1 | > 10000 nM | – | – | – | – | –
5 | – | – | – | – | – | C=CC(=O)Nc1cccc(-n2c(=O)cc(C)c3cnc(Nc4ccc(C5CCN(C)CC5)cc4OC)nc32)c1 | 4 nM | 33 nM | – | – | – | –
6 | 4 nM | 12 nM | 386 nM | 7.8 L/kg | 3 h | C=CC(=O)Nc1cccc(-n2c(=O)cc(C)c3cnc(Nc4ccc(N5CCN(C)CC5)cc4OC)nc32)c1 | 4 nM | 12 nM | 1200 nM | 90% | Toxic | Ratio IC50 [13]: 100; Ratio IC50 [14]: 100; Ratio IC50 [15]: > 100; Ratio IC50 [16]: > 100; clearance [17]: 177 mL/min/kg; AUC(0-inf) [18]: 0.18 µM·h; bioavailability [19]: 9.5%
